Results from ChEMBL document CHEMBL3414437, “Synthesis of CDDO-amino acid-nitric oxide donor trihybrids as potential antitumor agents against both drug-sensitive and drug-resistant colon cancer” (J Med Chem, 2015).
The source made the active and inactive calls. No cut-off for these calls is given here.

Tests used:
HCT-8 [1] = experiment: (§1) Antiproliferative activity against human HCT8 cells assessed as inhibition of cell proliferation at 1 uM after 72 hrs by MTT assay; assay type: functional
Procedure, shortened: (§2)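 Cells grown in DMEM with 10% FBS and exposed to compound at 1 µM for 72 h. Proliferation measured by MTT at 570 nm and expressed as % inhibition versus untreated cells. Mean ± SD of three independent experiments.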

HCT-8 [2] = experiment: Inhibition of ERK protein phosphorylation in FU-resistant human HCT8 cells at 0.25 to 1 uM incubated for 24 hrs by Western blotting method; assay type: cell-based
Procedure, shortened: (§3)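 Cells (1 x 10^6) grown 24 h in 6 cm dishes, then exposed in duplicate for 24 h to 0.25, 0.5 or 1 µM compound, with or without PTIO. Lysates (20 µg/lane) were run on 7.5% SDS-PAGE, blotted to PVDF and blocked in 5% milk. HRP secondaries with ECL detection; bands quantified by densitometry against β-actin or GAPDH. Three separate experiments, mean ± SD.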

[3] = as §1; assay type: functional; conditions: HCT-8, 72 h, read-out: GI; procedure, shortened: as §2
HCT-8 [4] = experiment: Induction of apoptosis in 5-FU resistant human HCT8 cells incubated for 24 hrs by FITC-Annexin-V and propidium iodide staining based flow cytometry; assay type: functional, cell-based
HCT-8 [5] = experiment: Inhibition of HIF-1alpha protein expression in human HCT8 cells at 0.25 to 1 uM incubated for 24 hrs by Western blotting method; assay type: functional, cell-based; procedure, shortened: as §3

| SMILES | growth inhibition (GI) (HCT-8 [1]) | inhibition (HCT-8 [2]) | inhibition of growth at 1 µM [3] [%] | Activity (HCT-8 [4]) | inhibition (HCT-8 [5]) |
| --- | --- | --- | --- | --- | --- |
| COC(=O)[C@]12CCC(C)(C)C[C@H]1[C@H]1C(=O)C=C3[C@@]4(C)C=C(C#N)C(=O)C(C)(C)[C@@H]4CC[C@@]3(C)[C@]1(C)CC2 [BARDOXOLONE METHYL] | Active |  |  |  |  |
| CC1(C)CC[C@]2(C(=O)NCC(=O)OCC#CCOc3no[n+]([O-])c3S(=O)(=O)c3ccccc3)CC[C@]3(C)[C@H](C(=O)C=C4[C@@]5(C)C=C(C#N)C(=O)C(C)(C)[C@@H]5CC[C@]43C)[C@@H]2C1 |  | Dose-dependent effect | > 90 | Dose-dependent effect | Dose-dependent effect |
